Columns and labels:
[1] = target: T1, Tyrosine-protein phosphatase non-receptor type 1 (Homo sapiens, UniProt P18031); assay: Inhibition of GST-tagged human PTP1B
T1 sequence (P18031 whole entry): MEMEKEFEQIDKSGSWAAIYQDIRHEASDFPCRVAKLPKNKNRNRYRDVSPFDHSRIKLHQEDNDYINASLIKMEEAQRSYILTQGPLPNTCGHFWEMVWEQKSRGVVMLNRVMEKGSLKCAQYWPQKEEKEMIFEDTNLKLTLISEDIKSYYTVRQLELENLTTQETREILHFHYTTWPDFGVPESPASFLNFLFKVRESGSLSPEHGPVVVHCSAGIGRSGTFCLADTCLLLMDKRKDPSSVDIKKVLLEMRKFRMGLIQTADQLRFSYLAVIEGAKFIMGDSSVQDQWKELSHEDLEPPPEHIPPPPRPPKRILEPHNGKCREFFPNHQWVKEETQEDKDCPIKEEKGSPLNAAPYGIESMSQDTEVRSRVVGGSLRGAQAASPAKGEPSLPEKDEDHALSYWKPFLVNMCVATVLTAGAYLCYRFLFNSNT
Method in brief: (§1)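 p-Nitrophenylphosphate hydrolysis at 37 °C in pH 7.0 buffer with 0.075 M β,β-dimethylglutarate, 1 mM EDTA and 5 mM DTT. The enzyme was added to start the reaction, which was stopped with 1 M KOH. Released p-nitrophenolate was read at 400 nm. Initial rates were measured in triplicate with substrate fixed at each PTP's Km. IC50 was fitted from Vi/V0 = IC50/(IC50+[I]).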

[2] = target: T2, Low molecular weight phosphotyrosine protein phosphatase (Saccharomyces cerevisiae S288c, UniProt P40347); assay: Inhibition of Saccharomyces cerevisiae Ltp1; method in brief: as §1
T2 sequence (P40347 whole entry): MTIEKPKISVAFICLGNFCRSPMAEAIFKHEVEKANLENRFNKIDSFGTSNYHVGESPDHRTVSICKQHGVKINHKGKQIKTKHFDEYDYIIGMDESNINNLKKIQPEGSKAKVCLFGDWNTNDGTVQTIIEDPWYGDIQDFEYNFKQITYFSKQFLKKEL

[3] = target: Low molecular weight PTP, IF2 isoform (Homo sapiens); assay: Inhibition of GST-tagged human LMW PTP1B IF2 isoform
[4] = target: T3, Low molecular weight phosphotyrosine protein phosphatase (Homo sapiens, UniProt P24666); assay: Inhibition of GST-tagged human LMW PTP1B IF1 isoform; method in brief: as §1
T3 sequence (P24666 whole entry): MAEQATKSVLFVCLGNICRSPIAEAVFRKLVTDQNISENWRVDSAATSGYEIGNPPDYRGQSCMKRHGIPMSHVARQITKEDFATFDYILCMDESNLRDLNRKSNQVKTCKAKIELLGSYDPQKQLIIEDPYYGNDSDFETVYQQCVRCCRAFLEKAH

IC50 [1] [µM] | IC50 [2] [µM] | IC50 [3] [µM] | IC50 [4] [µM] | SMILES
1.1 | 6.3 |  |  | O=C(O)c1ccc(CN2C(=O)/C(=C/c3ccc(Oc4ccccc4)cc3)S/C2=N\c2ccccc2)cc1
30.1 | 195 | 270 | 47.7 | O=C(O)c1ccc(CN2C(=O)/C(=C/c3ccc(O)cc3)S/C2=N\c2ccccc2)cc1
3.8 | 12.9 |  |  | O=C(O)c1ccc(CN2C(=O)/C(=C/c3cccc(OCc4ccccc4)c3)S/C2=N\c2ccccc2)cc1
35.4 | > 250 | > 250 | 62.5 | O=C(O)c1ccc(CN2C(=O)/C(=C/c3cccc(O)c3)S/C2=N\c2ccccc2)cc1
1.1 | 15.9 |  |  | O=C(O)c1ccc(CN2C(=O)/C(=C/c3ccc(OCc4ccccc4)cc3)S/C2=N\c2ccccc2)cc1
19.5 | 345 |  |  | O=C(O)c1ccc(CN2C(=O)/C(=C/c3ccc(O)c(C(=O)O)c3)S/C2=N\c2ccccc2)cc1
14 | > 500 |  |  | O=C(O)c1ccc(CN2C(=O)/C(=C/c3cccc4ccccc34)S/C2=N\c2ccccc2)cc1
1.9 | 27.6 | 13.8 | 3.7 | O=C(O)c1ccc(CN2C(=O)/C(=C/c3ccc4ccccc4c3)S/C2=N\c2ccccc2)cc1
1.9 | 11.1 |  |  | O=C(O)c1ccc(CN2C(=O)/C(=C/c3cccc(Oc4ccccc4)c3)S/C2=N\c2ccccc2)cc1
32.1 | > 250 |  |  | COc1ccc(/C=C2\S/C(=N\c3ccccc3)N(Cc3ccc(C(=O)O)cc3)C2=O)cc1O
33.7 | > 250 |  |  | COc1cc(/C=C2\S/C(=N\c3ccccc3)N(Cc3ccc(C(=O)O)cc3)C2=O)ccc1O

Source: ChEMBL document CHEMBL1153913, “5-Arylidene-2-phenylimino-4-thiazolidinones as PTP1B and LMW-PTP inhibitors” (Bioorg Med Chem, 2009)
